Laboratory results: ChEMBL document CHEMBL4177755, “Combating Drug-Resistant Fungi with Novel Imperfectly Amphipathic Palindromic Peptides” (J Med Chem, 2018)
Values after ≈ are worked out from the molar mass of the structure shown.

Tests used:
Staphylococcus aureus [1] = assay: Bactericidal activity against methicillin-resistant Staphylococcus aureus ATCC 4330; format: functional; conditions: read-out: MBC99.9
Outline: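 Bacteria at (0.5−1) × 10^5 CFU/mL in MHB were exposed to serially diluted peptide (0.2% BSA) for 24 h at 37 °C, then 50 μL aliquots were plated on agar overnight. MBC is the lowest concentration killing >99.9% of cells. At least 3 repeats.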

Candida albicans [2] = assay: Fungicidal activity against Candida albicans SP3931 after 96 hrs; format: functional; conditions: SP3931, 96 h, read-out: MFC99.9
Outline: (§1)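 After the 48 h, 28 °C broth microdilution in MOPS-buffered RPMI 1640 (inoculum (0.5−1) × 10^3 CFU/mL), 50 μL from each well was plated on YM agar for a further 48 h at 28 °C. MFC is the lowest concentration killing at least 99.9% of cells. Triplicate, three biological replicates.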

Candida albicans [3] = assay: Fungicidal activity against Candida albicans SP3902 after 96 hrs; format: functional; conditions: SP3902, 96 h, read-out: MFC99.9; outline: as §1
Staphylococcus aureus [4] = assay: Antibacterial activity against methicillin-resistant Staphylococcus aureus ATCC 4330 after 24 hrs; format: functional; conditions: ATCC 4330, 24 h
Outline: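 Modified NCCLS broth microdilution. Mid-log bacteria at (0.5−1) × 10^5 CFU/mL in MHB were mixed 1:1 with peptide serially diluted in 0.2% BSA and incubated 24 h at 37 °C. Absorbance was read at 492 nm; MIC is the lowest concentration inhibiting 95% of growth. At least 3 repeats.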

Candida albicans [5] = assay: Antifungal activity against Candida albicans SP3931 after 48 hrs by broth microdilution method; format: functional; conditions: SP3931, 48 h
Outline: (§2)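 Modified CLSI M27-A2 broth microdilution. Yeast at (0.5−1) × 10^3 CFU/mL in MOPS-buffered RPMI 1640 was mixed 1:1 with peptide serially diluted in 0.2% BSA and incubated 48 h at 28 °C. Absorbance was read at 492 nm; MIC is the lowest concentration inhibiting 95% of growth. Triplicate, three biological replicates.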

Escherichia coli [6] = assay: Antibacterial activity against Escherichia coli ATCC 25922 after 18 hrs in presence of MgCl2 by broth dilution method; format: functional; conditions: ATCC 25922, 18 h
Staphylococcus aureus [7] = assay: Bactericidal activity against Staphylococcus aureus ATCC 25923; format: functional; conditions: read-out: MBC99.9
Outline: (§3)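 Wells from the 24 h, 37 °C MHB microdilution plates (bacteria at a final (0.5−1) × 10^5 CFU/mL; peptide diluted in 0.2% BSA) were plated on agar and incubated overnight. MBC is the lowest concentration killing >99.9% of cells. Each test was reproduced at least 3 times.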

Candida albicans [8] = assay: Antifungal activity against Candida albicans cgmcc 2.2086 in presence of KCl by broth dilution method; format: functional
Candida albicans [9] = assay: Antifungal activity against Candida albicans isolated from alveolar fluid after 48 hrs by broth microdilution method; format: functional; outline: as §2
Candida albicans [10] = assay: Fungicidal activity against Candida albicans 14936 after 96 hrs; format: functional; conditions: Candida albicans, 14936, 96 h; read-out: MFC99.9; outline: as §1
Candida albicans [11] = assay: Antifungal activity against fluconazole-resistant Candida albicans 17546 after 48 hrs by broth microdilution method; format: functional; conditions: Candida albicans, 17546, 48 h; outline: as §2
Candida parapsilosis = assay: Antifungal activity against Candida parapsilosis cgmcc 2.3989 after 48 hrs by broth microdilution method; format: functional; conditions: Lodderomyces parapsilosis, cgmcc 2.3989, 48 h
Outline: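 Modified CLSI M27-A2 broth microdilution. Yeast were suspended in MOPS-buffered RPMI 1640 at a final (0.5−1) × 10^3 CFU/mL and mixed 1:1 with peptide serially diluted in 0.2% BSA. Plates were incubated 48 h at 28 °C and read at A492. MIC is the lowest concentration giving 95% inhibition. Run in triplicate with three biological replicates.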

Candida albicans [12] = assay: Antifungal activity against Candida albicans cgmcc 2.2086 in presence of CaCl2 by broth dilution method; format: functional
Pichia kudriavzevii = assay: Fungicidal activity against Candida krusei cgmcc 2.1857 after 96 hrs; format: functional; conditions: cgmcc 2.1857, 96 h, read-out: MFC99.9
Outline: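 Wells from the 48 h, 28 °C RPMI 1640/MOPS microdilution plates were plated on YM agar and incubated a further 48 h at 28 °C. MFC is the lowest concentration killing at least 99.9% of cells. Run in triplicate with three biological replicates.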

Candida albicans [13] = assay: Fungicidal activity against fluconazole-resistant Candida albicans 56452 after 96 hrs; format: functional; conditions: Candida albicans, 56452, 96 h; read-out: MFC99.9; outline: as §1
Erythrocyte = assay: Hemolytic activity in human RBC after 1 hr; format: ADME, cell-based
Outline: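 Fresh human erythrocytes, diluted 10-fold in PBS pH 7.4, were mixed with equal volumes of peptide and held 1 h at 37 °C. After centrifugation at 1000g, supernatant hemoglobin was read at 576 nm. PBS set 0% and 0.1% Triton X-100 set 100% lysis. MHC is the concentration causing 10% hemolysis. At least three experiments were run, each in technical triplicate.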

Escherichia coli [14] = assay: Antibacterial activity against Escherichia coli ATCC 25922 after 18 hrs in presence of NH4Cl by broth dilution method; format: functional; conditions: ATCC 25922, 18 h
Candida albicans [15] = assay: Fungicidal activity against Candida albicans SP3903 after 96 hrs; format: functional; conditions: SP3903, 96 h, read-out: MFC99.9; outline: as §1
Candida albicans [16] = assay: Fungicidal activity against fluconazole-resistant Candida albicans 56214 after 96 hrs; format: functional; conditions: Candida albicans, 56214, 96 h; read-out: MFC99.9; outline: as §1
[17] = Antibacterial activity against Salmonella pullorum ATCC 7913 after 24 hrs; format: functional, Salmonella enterica subsp. enterica serovar Pullorum; conditions: Salmonella enterica, ATCC 7913, 24 h
Outline: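 Broth microdilution. Mid-log bacteria in MHB at a final (0.5−1) × 10^5 CFU/mL were mixed with equal volumes of peptide serially diluted in 0.2% BSA. Plates were incubated 24 h at 37 °C and read at A492. MIC is the lowest concentration inhibiting 95% of growth. Each test was repeated at least 3 times.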

[18] = Cytotoxicity against mouse RAW264.7 cells assessed as cell viability at 2 to 64 uM after 24 hrs by MTT assay relative to control; format: cell-based; conditions: read-out: Activity
Outline: (§4)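 MTT viability assay. RAW264.7 or HEK293T cells at (1.0−2.0) × 10^5 per well were exposed to a peptide concentration series for 24 h at 37 °C in 5% CO2. MTT was then added at 0.5 mg/mL final for 4 h; formazan was dissolved in DMSO and read at 570 nm. Results average three independent trials.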

Escherichia coli [19] = assay: Antibacterial activity against Escherichia coli ATCC 25922 after 18 hrs in presence of NaCl by broth dilution method; format: functional; conditions: ATCC 25922, 18 h
Candida albicans [20] = assay: Antifungal activity against Candida albicans cgmcc 2.2086 in presence of NH4Cl by broth dilution method; format: functional
Escherichia coli [21] = assay: Antibacterial activity against Escherichia coli ATCC 25922 after 18 hrs in presence of ZnCl2 by broth dilution method; format: functional; conditions: ATCC 25922, 18 h
[22] = Cytotoxicity against HEK293T cells assessed as cell viability at 2 to 64 uM after 24 hrs by MTT assay relative to control; format: cell-based, HEK-293T; conditions: human, read-out: Activity; outline: as §4
Escherichia coli [23] = assay: Antibacterial activity against Escherichia coli ATCC 25922 after 18 hrs in presence of CaCl2 by broth dilution method; format: functional; conditions: ATCC 25922, 18 h
Salmonella typhimurium = assay: Bactericidal activity against Salmonella typhimurium ATCC 14028; format: functional, Salmonella enterica subsp. enterica serovar Typhimurium; conditions: Salmonella enterica, read-out: MBC99.9; outline: as §3

Molecule	MBC (Staphylococcus aureus [1])	MFC (Candida albicans [2])	MFC (Candida albicans [3])	MIC95 (Staphylococcus aureus [4])	MIC95 (Candida albicans [5])	MBC (Staphylococcus aureus [7])	MIC (Candida albicans [8])	MIC95 (Candida albicans [9])	MFC (Candida albicans [10])	MIC95 (Candida albicans [11])	MIC95 (Candida parapsilosis)	MIC (Candida albicans [12])	MFC (Pichia kudriavzevii)	MFC (Candida albicans [13])	HC10 (Erythrocyte)	MFC (Candida albicans [15])	MFC (Candida albicans [16])	MIC95 [17]	MIC (Candida albicans [20])	MBC (Salmonella typhimurium)	other results
H-FFRRFRRFF-NH2	4 µM	32 µM	32 µM	4 µM	16 µM	8 µM	16 µM	16 µM	32 µM	4 µM	> 64 µM	32 µM	4 µM	16 µM	> 128 µM	16 µM	32 µM	32 µM	8 µM	8 µM	MIC (Escherichia coli [6]): 8 µM; MIC (Escherichia coli [14]): 8 µM; viability at 24 h, up to 64 µM [18]: 70 to 80%; MIC (Escherichia coli [19]): 8 µM; MIC (Escherichia coli [21]): 8 µM; viability at 24 h, up to 64 µM [22]: 70 to 80%; MIC (Escherichia coli [23]): 32 µM
H-RLRLLLRLR-NH2	4 µM	16 µM	8 µM	4 µM	8 µM	8 µM	16 µM	8 µM	4 µM	16 µM	> 64 µM	64 µM	8 µM	8 µM	> 128 µM	8 µM	16 µM	4 µM	8 µM	8 µM	MIC (Escherichia coli [6]): 4 µM; MIC (Escherichia coli [14]): 4 µM; viability at 24 h, up to 64 µM [18]: 70 to 80%; MIC (Escherichia coli [19]): 4 µM; MIC (Escherichia coli [21]): 8 µM; viability at 24 h, up to 64 µM [22]: 70 to 80%; MIC (Escherichia coli [23]): 8 µM
H-WWRRWRRWW-NH2	4 µM	32 µM	8 µM	4 µM	16 µM	8 µM	16 µM	8 µM	8 µM	2 µM	32 µM	16 µM	4 µM	8 µM	> 128 µM	4 µM	8 µM	8 µM	8 µM	16 µM	MIC (Escherichia coli [6]): 4 µM; MIC (Escherichia coli [14]): 8 µM; MIC (Escherichia coli [19]): 8 µM; MIC (Escherichia coli [21]): 16 µM; MIC (Escherichia coli [23]): 32 µM
H-RWWRRWRRWWR-NH2	8 µM	16 µM	4 µM	4 µM	8 µM	16 µM	8 µM	4 µM	4 µM	4 µM	16 µM	8 µM	4 µM	8 µM	> 128 µM	2 µM	8 µM	4 µM	4 µM	32 µM	MIC (Escherichia coli [6]): 8 µM; MIC (Escherichia coli [14]): 16 µM; MIC (Escherichia coli [19]): 16 µM; MIC (Escherichia coli [21]): 16 µM; MIC (Escherichia coli [23]): 32 µM
CC[C@H](C)[C@H](NC(=O)CN)C(=O)NCC(=O)N[C@@H](C)C(=O)N[C@H](C(=O)N[C@@H](CC(C)C)C(=O)N[C@@H](CCCCN)C(=O)N[C@H](C(=O)N[C@@H](CC(C)C)C(=O)N[C@H](C(=O)N[C@H](C(=O)NCC(=O)N[C@@H](CC(C)C)C(=O)N1CCC[C@H]1C(=O)N[C@@H](C)C(=O)N[C@@H](CC(C)C)C(=O)N[C@H](C(=O)N[C@@H](CO)C(=O)N[C@@H](Cc1c[nH]c2ccccc12)C(=O)N[C@H](C(=O)N[C@@H](CCCCN)C(=O)N[C@@H](CCCNC(=N)N)C(=O)N[C@@H](CCCCN)C(=O)N[C@@H](CCCNC(=N)N)C(=O)N[C@@H](CCC(N)=O)C(=O)N[C@@H](CCC(N)=O)C(N)=O)[C@@H](C)CC)[C@@H](C)CC)[C@@H](C)O)[C@@H](C)O)C(C)C)C(C)C [MELITTIN]	1 µM (≈ 2.85 µg/mL)	8 µM (≈ 22.8 µg/mL)	2 µM (≈ 5.69 µg/mL)	1 µM (≈ 2.85 µg/mL)	8 µM (≈ 22.8 µg/mL)	4 µM (≈ 11.4 µg/mL)	4 µM	4 µM (≈ 11.4 µg/mL)	8 µM (≈ 22.8 µg/mL)	8 µM (≈ 22.8 µg/mL)	2 µM (≈ 5.69 µg/mL)	8 µM	4 µM (≈ 11.4 µg/mL)	8 µM (≈ 22.8 µg/mL)	0.25 µM	4 µM (≈ 11.4 µg/mL)	4 µM (≈ 11.4 µg/mL)	2 µM (≈ 5.69 µg/mL)	4 µM	2 µM (≈ 5.69 µg/mL)	
